Assay results: publication PMC11022931 (Blood, 2022)

What was measured:
human platelets [1] = experiment: Multiple electrode aggregometry; format: cell-based; conditions: MEA, human blood; for effect on platelet aggregation induced by human plaque homogenate: plaque 833 µg/mL, AMD3465 100 nM, i[VREY]4 5 µM
[2] = i[VREY]4 pharmacokinetics, plasma ELISA; format: in vivo, C57BL/6J mice; conditions: C57BL/6J, mouse, ip, 75 ug
Procedure, shortened: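 Biotinylated test compound (75 µg) was injected i.p. into mice. Plasma levels of the biotinylated peptide were measured by ELISA at several time points after injection. Data are means ± SD.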

mouse platelets [3] = experiment: i[VREY]4-biot binding to mouse platelets, flow cytometry; format: cell-based
mouse platelets [4] = experiment: MEA in mouse blood activated with collagen; format: cell-based; conditions: 1 µg/mL collagen, 5 µM i[VREY]4, n = 6-8
Procedure, shortened: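 Blood came from mice with megakaryocyte-lineage Cxcl12 deletion (Pf4-Cre × Cxcl12 fl/fl, Apoe-/- background) or from Cxcl12 wt/wt controls. It was mixed with 1 µg/mL collagen with or without 5 µM test compound, and aggregation was measured by multiple electrode aggregometry (Multiplate), n=6-8 mice. Data are means ± SD.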

[5] = target: CXCL12 on human platelets (Homo sapiens, UniProt P48061); experiment: Detection of CXCL12 on human platelets with anti-CXCL12 antibodies; format: cell-based; conditions: human blood, CXCL12 0.1 µg/mL or collagen 1 µg/mL
15N-labeled CXCL12 = 15N-labeled CXCL12 (Homo sapiens, UniProt P48061); experiment: 15N HSQC NMR titration of CXCL12 with i[VREY]4; format: binding; conditions: 20 µM 15N-CXCL12, i[VREY]4 20, 40, 200 µM; 25 mM KPi pH 7.1; 25 °C
human platelets [6] = experiment: i[VREY]4-biot binding and proximity ligation with CXCL12 on human platelets; format: cell-based; conditions: flow cytometry, resting vs collagen-activated, n = 6
CXCR4 = CXCR4 internalization on human platelets, flow cytometry; format: cell-based; conditions: CXCL12 0.1 µg/mL, i[VREY]4 5 µM
Procedure, shortened: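 Human blood diluted 1:1 with PBS and treated with recombinant CXCL12 (0.1 µg/mL), collagen (1 µg/mL) and test compound (5 µM). Platelet-surface CXCR4 was stained with anti-CXCR4 clone 12G5 and measured by flow cytometry. Data are means ± SD of independent experiments, analysed by one-way ANOVA with Tukey's multiple comparison test.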

human platelets [7] = experiment: Platelet activation by PAC-1 and P-selectin staining, flow cytometry; format: cell-based; conditions: human blood, remibrutinib 0.1 µM 30 minutes at 37°C, CXCL12 0.1 μg/mL, CRP-XL 0.01 μg/mL, n = 6
CXCL12 = CXCL12 (Homo sapiens, UniProt P48061); conditions: read-out: KD of CXCL12 binding to CCL5; cited from earlier work

Molecule: c1ccc(CNCc2ccc(CN3CCCNCCNCCCNCC3)cc2)nc1 [AMD3465, reference compound]
- effect on platelet aggregation induced by human plaque homogenate (human platelets [1]): reduced

Molecule: CC[C@H](C)[C@H](NC(=O)[C@H](Cc1ccc(O)cc1)NC(=O)[C@H](CCC(=O)O)NC(=O)[C@H](CCCNC(=N)N)NC(=O)[C@@H](NC(=O)[C@H](Cc1c[nH]c2ccccc12)NC(=O)[C@H](CCCCN)NC(=O)[C@H](CCCCN)NC(=O)[C@H](CCC(=O)O)NC(=O)CNC(=O)CON=C(C)CCCC(=O)NCCCC[C@@H]1NC(=O)[C@H](CCC(=O)O)NC(=O)[C@H](CCCCNC(=O)CCCC(C)=NOCC(=O)NCC(=O)N[C@@H](CCC(=O)O)C(=O)N[C@@H](CCCCN)C(=O)N[C@@H](CCCCN)C(=O)N[C@@H](Cc2c[nH]c3ccccc23)C(=O)N[C@H](C(=O)N[C@@H](CCCNC(=N)N)C(=O)N[C@@H](CCC(=O)O)C(=O)N[C@@H](Cc2ccc(O)cc2)C(=O)N[C@H](C(=O)N[C@@H](CC(N)=O)C(=O)N[C@@H](CO)C(=O)N[C@@H](CC(C)C)C(=O)N[C@@H](CCC(=O)O)C(=O)N[C@@H](CCSC)C(=O)N[C@@H](CO)C(=O)O)[C@@H](C)CC)C(C)C)NC(=O)[C@@H]2CCCN2C(=O)[C@H](CSC2CC(=O)N(CCCCCC(=O)NNC(=O)CCCC[C@@H]3SC[C@@H]4NC(=O)N[C@@H]43)C2=O)NC(=O)[C@H](CCCCNC(=O)CCCC(C)=NOCC(=O)NCC(=O)N[C@@H](CCC(=O)O)C(=O)N[C@@H](CCCCN)C(=O)N[C@@H](CCCCN)C(=O)N[C@@H](Cc2c[nH]c3ccccc23)C(=O)N[C@H](C(=O)N[C@@H](CCCNC(=N)N)C(=O)N[C@@H](CCC(=O)O)C(=O)N[C@@H](Cc2ccc(O)cc2)C(=O)N[C@H](C(=O)N[C@@H](CC(N)=O)C(=O)N[C@@H](CO)C(=O)N[C@@H](CC(C)C)C(=O)N[C@@H](CCC(=O)O)C(=O)N[C@@H](CCSC)C(=O)N[C@@H](CO)C(=O)O)[C@@H](C)CC)C(C)C)NC(=O)[C@H](CCCCN)NC(=O)[C@H](CCCCNC(=O)CCCC(C)=NOCC(=O)NCC(=O)N[C@@H](CCC(=O)O)C(=O)N[C@@H](CCCCN)C(=O)N[C@@H](CCCCN)C(=O)N[C@@H](Cc2c[nH]c3ccccc23)C(=O)N[C@H](C(=O)N[C@@H](CCCNC(=N)N)C(=O)N[C@@H](CCC(=O)O)C(=O)N[C@@H](Cc2ccc(O)cc2)C(=O)N[C@H](C(=O)N[C@@H](CC(N)=O)C(=O)N[C@@H](CO)C(=O)N[C@@H](CC(C)C)C(=O)N[C@@H](CCC(=O)O)C(=O)N[C@@H](CCSC)C(=O)N[C@@H](CO)C(=O)O)[C@@H](C)CC)C(C)C)NC(=O)[C@@H]2CCCN2C(=O)CNC1=O)C(C)C)C(=O)N[C@@H](CC(N)=O)C(=O)N[C@@H](CO)C(=O)N[C@@H](CC(C)C)C(=O)N[C@@H](CCC(=O)O)C(=O)N[C@@H](CCSC)C(=O)N[C@@H](CO)C(=O)O (some centres unmarked) [i[VREY]4-biot]
- Cmax [2]: 1970 ng/mL
- binding to the surface of unactivated mouse platelets (mouse platelets [3]; resting conditions, flow cytometry): No binding was observed
- binding to the surface of mouse platelets, wild type vs CXCR4 knockout (mouse platelets [3]; resting or 10 µg/mL collagen, streptavidin-FITC flow cytometry, n = 3-5): required platelet activation and CXCR4

Molecule: CC[C@H](C)[C@H](NC(=O)[C@H](Cc1ccc(O)cc1)NC(=O)[C@H](CCC(=O)O)NC(=O)[C@H](CCCNC(=N)N)NC(=O)[C@@H](NC(=O)[C@H](Cc1c[nH]c2ccccc12)NC(=O)[C@H](CCCCN)NC(=O)[C@H](CCCCN)NC(=O)[C@H](CCC(=O)O)NC(=O)CNC(=O)CON=C(C)CCCC(=O)NCCCC[C@@H]1NC(=O)[C@H](CCC(=O)O)NC(=O)[C@H](CCCCNC(=O)CCCC(C)=NOCC(=O)NCC(=O)N[C@@H](CCC(=O)O)C(=O)N[C@@H](CCCCN)C(=O)N[C@@H](CCCCN)C(=O)N[C@@H](Cc2c[nH]c3ccccc23)C(=O)N[C@H](C(=O)N[C@@H](CCCNC(=N)N)C(=O)N[C@@H](CCC(=O)O)C(=O)N[C@@H](Cc2ccc(O)cc2)C(=O)N[C@H](C(=O)N[C@@H](CC(N)=O)C(=O)N[C@@H](CO)C(=O)N[C@@H](CC(C)C)C(=O)N[C@@H](CCC(=O)O)C(=O)N[C@@H](CCSC)C(=O)N[C@@H](CO)C(=O)O)[C@@H](C)CC)C(C)C)NC(=O)[C@@H]2CCCN2C(=O)[C@H](CSCC(N)=O)NC(=O)[C@H](CCCCNC(=O)CCCC(C)=NOCC(=O)NCC(=O)N[C@@H](CCC(=O)O)C(=O)N[C@@H](CCCCN)C(=O)N[C@@H](CCCCN)C(=O)N[C@@H](Cc2c[nH]c3ccccc23)C(=O)N[C@H](C(=O)N[C@@H](CCCNC(=N)N)C(=O)N[C@@H](CCC(=O)O)C(=O)N[C@@H](Cc2ccc(O)cc2)C(=O)N[C@H](C(=O)N[C@@H](CC(N)=O)C(=O)N[C@@H](CO)C(=O)N[C@@H](CC(C)C)C(=O)N[C@@H](CCC(=O)O)C(=O)N[C@@H](CCSC)C(=O)N[C@@H](CO)C(=O)O)[C@@H](C)CC)C(C)C)NC(=O)[C@H](CCCCN)NC(=O)[C@H](CCCCNC(=O)CCCC(C)=NOCC(=O)NCC(=O)N[C@@H](CCC(=O)O)C(=O)N[C@@H](CCCCN)C(=O)N[C@@H](CCCCN)C(=O)N[C@@H](Cc2c[nH]c3ccccc23)C(=O)N[C@H](C(=O)N[C@@H](CCCNC(=N)N)C(=O)N[C@@H](CCC(=O)O)C(=O)N[C@@H](Cc2ccc(O)cc2)C(=O)N[C@H](C(=O)N[C@@H](CC(N)=O)C(=O)N[C@@H](CO)C(=O)N[C@@H](CC(C)C)C(=O)N[C@@H](CCC(=O)O)C(=O)N[C@@H](CCSC)C(=O)N[C@@H](CO)C(=O)O)[C@@H](C)CC)C(C)C)NC(=O)[C@@H]2CCCN2C(=O)CNC1=O)C(C)C)C(=O)N[C@@H](CC(N)=O)C(=O)N[C@@H](CO)C(=O)N[C@@H](CC(C)C)C(=O)N[C@@H](CCC(=O)O)C(=O)N[C@@H](CCSC)C(=O)N[C@@H](CO)C(=O)O [i[VREY]4]
- effect on collagen-induced platelet aggregation in blood from Cxcl12 wt/wt mice (mouse platelets [4]): diminished
- effect on platelet aggregation induced by human plaque homogenate (human platelets [1]): inhibited
- effect on binding of anti-CXCL12 antibody clone #79018 to platelets ([5]; n = 8): diminished
- effect on binding of anti-CXCL12 antibody K15C to platelets ([5]; n = 10): did not result in reduced binding of K15C
- affinity of interaction with CXCL12 by HSQC NMR titration (15N-labeled CXCL12): in the micromolar range
- change of i[VREY]4 binding to human platelets on activation with collagen (human platelets [6]): increased
- effect on internalization of CXCR4 after CXCL12 exposure (CXCR4): could not be reversed

Molecule: C=CC(=O)N(C)CCOc1c(N)ncnc1-c1cc(F)cc(NC(=O)c2ccc(C3CC3)cc2F)c1C [remibrutinib]
- effect on P-selectin expression and integrin αIIbβ3 activation by CRP-XL combined with CXCL12 (human platelets [7]): reversed

Molecule: CCL5: recombinant human chemokine CCL5
- Kd (CXCL12): 0.578 ± 0.061 µM

Molecule: CXCL12: recombinant human chemokine CXCL12, platelet agonist
- CXCL12 concentration that induced platelet aggregation (human platelets [1]; recombinant CXCL12 alone, n = 5-10): ≥ 100 ng/mL
